Test system: MS2 coat protein
Experiment: apparent Kd, MS2 coat protein; higher = weaker binding; RNA-MaP array
Method in brief: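 Fluorescently labeled MS2 coat protein, from 1.5 nM to 3 μM, was incubated at room temperature with designed RNAs transcribed on an Illumina sequencing chip from sequenced DNA templates. Times ran from 0.8–1.5 h at the lowest concentrations to 10–20 min at the highest, in Tris-HCl pH 7.5 buffer with KCl, MgCl2, BSA, DTT, tRNA and Tween20, with or without input ligand. Each apparent Kd is the median of per-cluster binding-curve fits, and designs with fewer than 10 measured clusters were excluded.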

[1] = designed as: ON switch for flavin mononucleotide, no ligand
[2] = ligand present: flavin mononucleotide, designed as: ON switch for flavin mononucleotide
[3] = designed as: OFF switch for flavin mononucleotide, no ligand
[4] = ligand present: flavin mononucleotide, designed as: OFF switch for flavin mononucleotide
[5] = designed as: ON switch for theophylline, no ligand
[6] = ligand present: theophylline, designed as: ON switch for theophylline

## AUACGAGCCAAGAAGGAGGGAGAUCCUGCAGUCCUAGGAUAUUGGCCACAAUCGGCGGACGACAUGAGGAUCACCCAUGUCCCG
[1]
  apparent Kd: 41.8 nM
[2]
  apparent Kd: 16 nM

## GAUCCCACGAAGAAGGUCAGAUUUAGAUUACUUGAAGGAUAUUCACAUGAGGAUCACCCAUGUCCCGGCGCGGACUAGCCGAAU
[3]
  apparent Kd: 107 nM
[4]
  apparent Kd: 235 nM

## AAGCUUCAACUUCAUUCACAUGAGGAUCACCCAUGUGAUCCGAGAAGGUUUCACUAGAAUUCUGAAAAGGAUAUCGAUCACAAU
[3]
  apparent Kd: 16.2 nM
[4]
  apparent Kd: 19.7 nM

## CUAGUGUGAGGAUAUGAGUCAACCUUUUAGUUCUAAGGAGAUCAGAAGGCACAUGAGGAUCACCCAUGUCAGAA
[3]
  apparent Kd: 33.4 nM
[4]
  apparent Kd: 84 nM

## UGGUCAGAUGUAAGGAUAUUCGCUCUAAUUUCUCAGAAGAAGGUACAUGAGGAUCACCCAUGUAAUAAAGAAAA
[3]
  apparent Kd: 9.38 nM
[4]
  apparent Kd: 19.6 nM

## CCUCAGCAAUUGGAUACCAGUACAUCGUAAGACAUGAGGAUCACCCAUGUGGGCUUGACAUACCCUUGGCAGCCAUCCUUGAUCC
[5]
  apparent Kd: 234 nM
[6]
  apparent Kd: 252 nM

## UAUAGUUAAAAGGAUAUCGAAAACAAGCGUAAACGAGAAGGUUUAACAUGAGGAUCACCCAUGUAAGGAGAUGG
[3]
  apparent Kd: 58.4 nM
[4]
  apparent Kd: 139 nM

## ACAACAAAACAGAAGGCCUUAAAUUACAUGAGGAUCACCCAUGUUACACUAUACAAACAGAACAAGGAGGAUAUGUAAGACUGA
[1]
  apparent Kd: 19.9 nM
[2]
  apparent Kd: 8.65 nM

## ACAUGAGGAUCACCCAUGUUUUAUUCGAACUGGAAAUGACGUCAGGAUAUCACAAAUAGCAGCAAUGAGAAGGGACUAUAUAUG
[1]
  apparent Kd: 11.6 nM
[2]
  apparent Kd: 8.79 nM

## GUUCGCUGAGGAUAUACAUGAGGAUCACCCAUGUUCAAGUCUCGUGACUGUUCCCAGCGUAGAAGGCAGCGGUG
[3]
  apparent Kd: 7.62 nM
[4]
  apparent Kd: 8.85 nM

## AACUAAAACGAUAGUCGACAUGAGGAUCACCCAUGUACAAAACAGGAUAUAAGAUUACCGGUGUGUAAGAAGGGUUUGCUAUCA
[1]
  apparent Kd: 15.2 nM
[2]
  apparent Kd: 12.6 nM

## AUUAACAUGAGGAUCACCCAUGUUCUCACACGAGGACCGGUACGGCCGCCACUCGGUUUGGUAUUGGUCACUAGGCAGUUAGGAG
Designed as: ON switch for tryptophan, no ligand
  apparent Kd: 15.9 nM
Ligand present: tryptophan, designed as: ON switch for tryptophan
  apparent Kd: 17.6 nM

## CUGAAGUAAGGAUAUAUAUACCAUAGACCAUUAAAGACAUUAUAGAAGGUACAUGAGGAUCACCCAUGUGGGAA
[3]
  apparent Kd: 29.9 nM
[4]
  apparent Kd: 26.4 nM

## AUUCCACAUGAGGAUCACCCAUGUUCUGCUCUGCAUGGAAACAGAAGGAUUCGCGUCAGGUCGAAAUAGGAUAUGUUGUCAAAG
[3]
  apparent Kd: 33.6 nM
[4]
  apparent Kd: 28.5 nM

## UCAUUUUCAGAAGGAUAUUUACCAGGCCAAGGUAAAGAAGGUCUAUGGGUCACUUCCUUGAUACAUGAGGAUCACCCAUGUGAA
[3]
  apparent Kd: 292 nM
[4]
  apparent Kd: 429 nM

## ACUCCCGCAGAAGGAUAUCCUGACUGAACGAUCGACAUGAGGAUCACCCAUGUGUCUCCGUCGAGGGAGAAGGUCUGCUGUGAC
[1]
  apparent Kd: 18.7 nM
[2]
  apparent Kd: 7.98 nM

## UUAAAGGCACCUCAUGGGACUAUAAACCCGCGAGGACCGGUACGGCCGCCACUCGAAUAUCAACAUGAGGAUCACCCAUGUGGUU
Designed as: OFF switch for tryptophan, no ligand
  apparent Kd: 21.8 nM
Ligand present: tryptophan, designed as: OFF switch for tryptophan
  apparent Kd: 48.5 nM

## UAUCUAACGAAGGAUACCAGUACAUGAGAGUACAUGAGGAUCACCCAUGUUAGAUACGGGUACCCUUGGCAGCCUCACCUACACC
[5]
  apparent Kd: 56.8 nM
[6]
  apparent Kd: 63.3 nM

## UUCUGUUCCAAGAAGGUCAAAAUUGAUGCCUCUGAAGGAUAUUGGACAGCCAAGGUCUGUGACAUGAGGAUCACCCAUGUUCAG
[1]
  apparent Kd: 6.72 nM
[2]
  apparent Kd: 6.14 nM

## CCUGGGACAUGAGGAUCACCCAUGUGUGUUAUCGGUGCGUGAGAGGAUAUACACAGCGUCCGUUAGUAGAAGGCUCAUGAUGUA
[3]
  apparent Kd: 88.3 nM
[4]
  apparent Kd: 52.5 nM

## AGGCACCAGAGAGGAUAUUAGGACAGCGAACAUGAGGAUCACCCAUGUAUGUUUGUUAGGCGAGCUAAGAAGGCUCCACGGGUU
[3]
  apparent Kd: 6.9 nM
[4]
  apparent Kd: 6.73 nM

## GAUAAAGUAGGAUAUACAUGAGGAUCACCCAUGUAGAGAGGAGAGCGUGCGAGAACCAGUAGAAGGACUAAACA
[3]
  apparent Kd: 13.9 nM
[4]
  apparent Kd: 12.4 nM

## UGAGGUAAGGAGAAGGUCCAACGAUGAAUUUAGGAAGGAUAUCCAACAUGAGGAUCACCCAUGUAAGGGUGCCCGAAGUCAGGA
[3]
  apparent Kd: 133 nM
[4]
  apparent Kd: 178 nM

## AGCUGGGCUGAGAAGGCGUAUCGCUGUUAAGUGACAUGAGGAUCACCCAUGUAAUUACGAGGCUACGAGGAUAUCAACUAUGGA
[1]
  apparent Kd: 35.1 nM
[2]
  apparent Kd: 15.5 nM

## AUAAAAUGCUUAGGAUAUGUAACAGCAUGCACAUGAGGAUCACCCAUGUUAUAUUUAGUGGAAUGACAGAAGGAAGUAGAGACU
[1]
  apparent Kd: 18.6 nM
[2]
  apparent Kd: 13.5 nM

## GCUGAACAUGAGGAUCACCCAUGUCCGGAUACCAGCGGACCUCAUCGCCCUUGGCAGCCGAACCAACAGCUUGUGGUGUUCACUC
[5]
  apparent Kd: 35.4 nM
[6]
  apparent Kd: 49.9 nM

Source: the EternaBench riboswitch data
